The source made the active and inactive calls. The calls are words filed in the database; no cut-off is given here.
Key:
[1] = molecular target: Acetylcholinesterase (Electrophorus electricus) (UniProt O42275); assay: Activation of Electrophorus electricus AChE at 100 uM using acetylthiocholine iodide as substrate preincubated for 30 mins followed by substrate addition and measured after 5 mins by Ellman's method relative to control
[2] = system: Saccharomyces cerevisiae; assay: Activation of yeast alpha-glucosidase type 1 at 100 uM using p-Nitrophenyl alpha-D-glucopyranoside as substrate preincubated for 10 mins followed by incubation with substrate for 15 mins and measured after 5 mins by microplate reader analysis relative to control
Outline: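 Yeast α-glucosidase type I (25 μL, 0.2 U mL−1 in PBS) with glutathione (25 μL, 3 mM) in phosphate buffer (67 mM, pH 6.8). Samples were added in DMSO–H2O 1:1 and preincubated 10 min at 37 °C. Then p-nitrophenyl α-D-glucopyranoside (25 μL, 23.2 mM) was added, 15 min at 37 °C with agitation. Stopped with 1 M Na2CO3; A405 read. % vs negative control; triplicate, mean ± SD.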

[3] = system: Saccharomyces cerevisiae; assay: Inhibition of yeast alpha-glucosidase type 1 at 100 uM using p-Nitrophenyl alpha-D-glucopyranoside as substrate preincubated for 10 mins followed by incubation with substrate for 15 mins and measured after 5 mins by microplate reader analysis
Outline: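 Sample in DMSO–H2O 1:1 added to PBS (67 mM, pH 6.8) with glutathione (3 mM in PBS) and enzyme (0.2 U mL−1 in PBS), preincubated 10 min at 37 °C. p-Nitrophenyl α-D-glucopyranoside (23.2 mM in PBS) then added, 15 min at 37 °C with agitation. Stopped with 1 M Na2CO3, read at 405 nm after 5 min. Percent inhibition versus negative control, triplicate. Quercetin positive control.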

[4] = molecular target: Acetylcholinesterase (Electrophorus electricus) (UniProt O42275); assay: Inhibition of Electrophorus electricus AChE at 100 uM using acetylthiocholine iodide as substrate preincubated for 30 mins followed by substrate addition and measured after 5 mins by Ellman's method relative to control
[5] = molecular target: Acetylcholinesterase (Electrophorus electricus, UniProt O42275); assay: Inhibition of Electrophorus electricus AChE using acetylthiocholine iodide as substrate preincubated for 30 mins followed by substrate addition and measured after 5 mins by Ellman's method
Acetylcholinesterase, sequence (O42275 whole entry): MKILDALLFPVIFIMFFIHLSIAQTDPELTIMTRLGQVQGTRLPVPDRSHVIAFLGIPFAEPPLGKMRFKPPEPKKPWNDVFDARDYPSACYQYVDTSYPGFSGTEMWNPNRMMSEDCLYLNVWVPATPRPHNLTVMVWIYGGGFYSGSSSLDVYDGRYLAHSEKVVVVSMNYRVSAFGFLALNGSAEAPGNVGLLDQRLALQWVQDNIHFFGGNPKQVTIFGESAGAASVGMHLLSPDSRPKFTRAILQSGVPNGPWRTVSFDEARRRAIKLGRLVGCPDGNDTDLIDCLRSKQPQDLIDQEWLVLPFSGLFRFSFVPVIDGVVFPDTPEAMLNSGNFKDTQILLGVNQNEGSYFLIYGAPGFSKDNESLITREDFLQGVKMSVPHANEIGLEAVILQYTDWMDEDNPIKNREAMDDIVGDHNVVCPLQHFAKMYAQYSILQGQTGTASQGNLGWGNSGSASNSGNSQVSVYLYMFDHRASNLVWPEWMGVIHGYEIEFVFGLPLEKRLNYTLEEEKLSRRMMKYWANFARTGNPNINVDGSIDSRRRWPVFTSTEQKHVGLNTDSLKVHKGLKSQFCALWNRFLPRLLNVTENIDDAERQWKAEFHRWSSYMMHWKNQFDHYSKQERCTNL

Acetylcholinesterase (Electrophorus electricus), sequence (O42275 24-633 limits assumed): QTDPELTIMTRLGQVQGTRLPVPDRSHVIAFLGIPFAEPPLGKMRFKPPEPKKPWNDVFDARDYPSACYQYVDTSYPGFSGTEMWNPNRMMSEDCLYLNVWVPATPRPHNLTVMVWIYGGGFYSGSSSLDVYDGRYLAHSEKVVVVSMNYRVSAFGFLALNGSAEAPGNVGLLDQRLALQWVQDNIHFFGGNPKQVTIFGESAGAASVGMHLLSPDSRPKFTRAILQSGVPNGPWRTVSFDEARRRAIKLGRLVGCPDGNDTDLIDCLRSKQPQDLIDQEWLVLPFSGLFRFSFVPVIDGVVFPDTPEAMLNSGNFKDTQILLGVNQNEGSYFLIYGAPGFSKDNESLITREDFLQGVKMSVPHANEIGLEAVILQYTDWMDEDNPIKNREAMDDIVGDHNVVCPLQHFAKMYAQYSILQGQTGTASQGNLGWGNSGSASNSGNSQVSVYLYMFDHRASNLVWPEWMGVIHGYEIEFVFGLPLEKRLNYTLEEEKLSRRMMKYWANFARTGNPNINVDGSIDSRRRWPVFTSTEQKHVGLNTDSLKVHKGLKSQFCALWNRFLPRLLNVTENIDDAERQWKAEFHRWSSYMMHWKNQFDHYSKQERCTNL

Row | SMILES | Activity [1] [%] | Activity [2] [%] | inhibition [3] | inhibition [4] [%] | IC50 [5] [µM]
1 | C=C1CC[C@H]2C(C)(C)CCC[C@]2(C)[C@H]1C[C@H](O)/C(C)=C/CO | 6.7 to 96 | 1.1 to 29.4 | – | – | –
2 | C=C1CC[C@H]2C(C)(C)CCC[C@]2(C)[C@H]1CC/C(=C/CO)CO | – | – | Active | 33.9 | –
3 | C=C1CC[C@H]2C(C)(C)CCC[C@]2(C)[C@H]1Cc1occc1C | – | 1.1 to 29.4 | – | 57.5 | 64.4
4 | C=C1CC[C@H]2C(C)(C)CCC[C@]2(C)[C@H]1CC(=O)/C(C)=C/CO | 6.7 to 96 | 1.1 to 29.4 | – | – | –
5 | C=C(C)C(C)(O)CC[C@@H](C)[C@H]1CC[C@H]2[C@@H]3CC=C4C[C@@H](O)CC[C@]4(C)[C@H]3CC[C@]12C (stereo partly drawn) | – | – | Active | 24 | –
6 | C/C(=C\CO)CC[C@@H]1[C@@]2(C)CCCC(C)(C)[C@@H]2CC[C@@]1(C)O | 6.7 to 96 | 1.1 to 29.4 | – | – | –
7 | C=C(CC[C@@H]1[C@@]2(C)CCCC(C)(C)[C@@H]2CC[C@@]1(C)O)[C@@H](O)CO | 6.7 to 96 | 1.1 to 29.4 | – | – | –
8 | C=C1CC[C@H]2C(C)(C)CCC[C@]2(C)[C@H]1C[C@H](O[C@@H]1O[C@H](COC(C)=O)[C@@H](OC(C)=O)[C@H](OC(C)=O)[C@H]1OC(C)=O)/C(C)=C/COC(=O)CC(C)C | 6.7 to 96 | – | Active | – | –
9 | C=C1CC[C@H]2C(C)(C)CCC[C@]2(C)[C@H]1C[C@H](O[C@@H]1O[C@H](CO)[C@@H](O)[C@H](O)[C@H]1O)/C(C)=C/CO | 6.7 to 96 | 1.1 to 29.4 | – | – | –
10 | CO[C@@H]1CC(=O)[C@]2(C)[C@H]3CC[C@]4(C)[C@@H]([C@@](C)(O)[C@H]5CC(C)=C(C)C(=O)O5)C[C@H](OC(C)=O)[C@]4(O)[C@@H]3C[C@H]3O[C@]32C1 | 6.7 to 96 | – | Active | – | –
11 | C=C1CC[C@H]2C(C)(C)CCC[C@]2(C)[C@H]1C[C@H](O[C@@H]1O[C@H](CO)[C@@H](O)[C@H](O)[C@H]1O)/C(C)=C/COC(=O)CC(C)C | 6.7 to 96 | 1.1 to 29.4 | – | – | –
12 | CC(=O)O[C@H]1C[C@H]([C@@](C)(O)[C@H]2CC(C)=C(C)C(=O)O2)[C@@]2(C)CC[C@H]3[C@@H](C[C@@H](O)[C@@]4(Cl)CC=CC(=O)[C@]34C)[C@@]12O | 6.7 to 96 | – | Active | – | –
13 | C=C(CC[C@@H]1[C@@]2(C)CCCC(C)(C)[C@@H]2CC[C@@]1(C)O)[C@H](O)CO | 6.7 to 96 | 1.1 to 29.4 | – | – | –
14 | C=C1CC[C@H]2C(C)(C)CCC[C@]2(C)[C@H]1C[C@@H](O)/C(C)=C/CO | 6.7 to 96 | 1.1 to 29.4 | – | – | –
15 | CC(=O)O[C@H]1C[C@H]([C@@](C)(O)[C@H]2CC(C)=C(C)C(=O)O2)[C@@]2(C)CC[C@H]3[C@@H](C[C@H]4O[C@]45CC=CC(=O)[C@]35C)[C@@]12O | 6.7 to 96 | – | Active | – | –
16 | CC(=O)O[C@H]1C[C@H]([C@@](C)(O)[C@H]2CC(C)=C(C)C(=O)O2)[C@@]2(C)CC[C@H]3[C@@H](C[C@@H](OC(C)=O)[C@@]4(Cl)CC=CC(=O)[C@]34C)[C@@]12O | 6.7 to 96 | – | Active | – | –

Reference: ChEMBL document CHEMBL4414557, “Labdanes, Withanolides, and Other Constituents from Physalis nicandroides” (J Nat Prod, 2019)
